Assay results reported in ChEMBL document CHEMBL3272052, “Imidazo[1,2-a]-s-triazine nucleosides. Synthesis and antiviral activity of the N-bridgehead guanine, guanosine, and guanosine monophosphate analogues of imidazo[1,2-a]-s-triazine” (J Med Chem, 1978).
Activity calls are given as the source filed them. The rule behind the calls is not given here.

Experiments:
Format in all cases: functional, organism-based
[1] = test system: Enterovirus; test: Antiviral activity against Rhinovirus 1A infected in human KB cells assessed as inhibition of virus-induced cytopathic effect after 72 hrs by microscopic analysis relative to control
[2] = test system: Enterovirus; test: Antiviral activity against Rhinovirus 2 infected in human KB cells assessed as inhibition of virus-induced cytopathic effect after 72 hrs by microscopic analysis relative to control
[3] = test system: Enterovirus; test: Antiviral activity against Rhinovirus 8 infected in human KB cells assessed as inhibition of virus-induced cytopathic effect after 72 hrs by microscopic analysis relative to control
[4] = test system: Enterovirus; test: Antiviral activity against Rhinovirus 13 infected in human KB cells assessed as inhibition of virus-induced cytopathic effect after 72 hrs by microscopic analysis relative to control
Outline: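 KB (human nasopharyngeal carcinoma) monolayers, 19-24 h old, were infected with 320 CCID50 of virus. Compound was added within 15 min at one-half-log dilutions from 1000 to 1 µg/mL. After 72 h at 37 °C, CPE and cytotoxicity were scored microscopically (0-4). The virus rating sums the control-minus-treated CPE scores over all levels, halving any level showing partial toxicity.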

[5] = test system: Enterovirus; test: Antiviral activity against Rhinovirus 30 infected in human KB cells assessed as inhibition of virus-induced cytopathic effect after 72 hrs by microscopic analysis relative to control

| Compound | inhibition [1] | inhibition [2] | inhibition [3] | inhibition [4] | inhibition [5] |
| --- | --- | --- | --- | --- | --- |
| Nc1nc(=O)n2ccn([C@@H]3O[C@H](CO)[C@@H](O)[C@H]3O)c2n1 | Active | Active | inactive | inactive | inactive |
| O=c1nc2n([C@@H]3O[C@H](CO)[C@@H](O)[C@H]3O)ccn2c(=O)[nH]1 |  |  |  | inactive |  |
| NC(=O)c1ncn([C@@H]2O[C@H](CO)[C@@H](O)[C@H]2O)n1 | Active | Active | Active | Active | Active |
| Nc1nc(=O)n2ccn([C@@H]3O[C@H](COC(=O)c4ccccc4)[C@@H](OC(=O)c4ccccc4)[C@H]3OC(=O)c3ccccc3)c2n1 |  |  |  | inactive |  |
| O=c1[nH]c(=O)n2ccnc2[nH]1 |  |  |  | inactive |  |
| Nc1nc(=O)n2cc[nH]c2n1 | Active | Active | Active | Active | Active |
| Nc1nc(=O)n2ccn([C@@H]3O[C@H](COP(=O)(O)O)[C@@H](O)[C@H]3O)c2n1 | inactive | Active | inactive | inactive | inactive |
